In ChEMBL document CHEMBL4184148 (Bioorg Med Chem Lett, 2017):

Legend:
[1] = biological target: Glycogen synthase kinase-3 beta (Homo sapiens) (UniProt P49841); experiment: Binding affinity to wild-type human full length GSK3B (M1 to T433 residues) expressed in HEK293 cells at 1 uM by Kinomescan method relative to control; type: cell-based
How it was run: (§1)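 Run as one kinome-wide competition binding panel with each compound at a single fixed concentration. Results were plotted as a kinome-wide selectivity map.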

[2] = biological target: Mitogen-activated protein kinase kinase kinase 1 (Homo sapiens) (UniProt Q13233); experiment: Binding affinity to wild-type human partial length MAP3K1 (L1202 to W1512 residues) expressed in HEK293 cells at 1 uM by Kinomescan method relative to control; type: cell-based
[3] = biological target: Serine/threonine-protein kinase TAO2 (Homo sapiens) (UniProt Q9UL54); experiment: Binding affinity to wild-type human partial length TAOK2 (M1 to A320 residues) expressed in HEK293 cells at 1 uM by Kinomescan method relative to control; type: cell-based
[4] = biological target: MAP kinase-activated protein kinase 5 (Homo sapiens) (UniProt Q8IW41); experiment: Binding affinity to wild-type human partial length MAPKAPK5 (M1 to D322 residues) expressed in HEK293 cells at 1 uM by Kinomescan method relative to control; type: cell-based
[5] = biological target: Serine/threonine-protein kinase MARK1 (Homo sapiens) (UniProt Q9P0L2); experiment: Binding affinity to wild-type human partial length MARK1 (Q30 to T341 residues) expressed in Escherichia coli BL21 at 1 uM by Kinomescan method relative to control
[6] = biological target: Cytoplasmic tyrosine-protein kinase BMX (Homo sapiens) (UniProt P51813); experiment: Binding affinity to wild-type human full length BMX (M1 to H675 residues) expressed in Escherichia coli BL21 at 1 uM by Kinomescan method relative to control
[7] = biological target: Mitogen-activated protein kinase kinase kinase 5 (Homo sapiens) (UniProt Q99683); experiment: Binding affinity to wild-type human partial length ASK1 (E648 to S964 residues) expressed in Escherichia coli BL21 at 1 uM by Kinomescan method relative to control
How it was run: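 Kinome-wide competition binding panel run by an outside provider, with each compound tested at a single concentration. Activity is read against the kinase panel.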

[8] = test system: Tyrosine-protein kinase ABL1 (Homo sapiens), P00519 [T315I]; experiment: Binding affinity to human non-phosphorylated ABL1 T315I mutant (S229 to K512 residues) expressed in HEK293 cells at 1 uM by Kinomescan method relative to control; type: cell-based
[9] = biological target: Tyrosine-protein kinase ZAP-70 (Homo sapiens) (UniProt P43403); experiment: Binding affinity to wild-type human partial length ZAP70 (D20 to G299 residues) expressed in HEK293 cells at 1 uM by Kinomescan method relative to control; type: cell-based
[10] = biological target: Fibroblast growth factor receptor 2 (Homo sapiens) (UniProt P21802); experiment: Binding affinity to wild-type human partial length FGFR2 (D457 to E769 residues) expressed in Escherichia coli BL21 at 1 uM by Kinomescan method relative to control
[11] = biological target: Serine/threonine-protein kinase VRK2 (Homo sapiens) (UniProt Q86Y07); experiment: Binding affinity to wild-type human partial length VRK2 (M1 to T336 residues) expressed in HEK293 cells at 1 uM by Kinomescan method relative to control; type: cell-based
[12] = biological target: LIM domain kinase 1 (Homo sapiens) (UniProt P53667); experiment: Binding affinity to wild-type human full length LIMK1 (M1 to D647 residues) expressed in Escherichia coli BL21 at 1 uM by Kinomescan method relative to control; how it was run: as §1
[13] = biological target: Mitogen-activated protein kinase 10 (Homo sapiens) (UniProt P53779); experiment: Binding affinity to wild-type human partial length JNK3 (V28 to Q422 residues) expressed in HEK293 cells at 1 uM by Kinomescan method relative to control; type: cell-based
[14] = test system: Receptor-type tyrosine-protein kinase FLT3 (Homo sapiens), P36888 [D835Y]; experiment: Binding affinity to human partial length FLT3 D835Y mutant (Q580 to Y969 residues) expressed in Escherichia coli BL21 at 1 uM by Kinomescan method relative to control
[15] = biological target: Rho-associated protein kinase 1 (Homo sapiens) (UniProt Q13464); experiment: Binding affinity to wild-type human partial length ROCK1 (M1 to R415 residues) expressed in HEK293 cells at 1 uM by Kinomescan method relative to control; type: cell-based
Aurora kinase B = Aurora kinase B (Homo sapiens, UniProt Q96GD4); experiment: Inhibition of Aurora B in human HCT116 cells assessed as reduction in histone H3 phosphorylation at S10 residues after 4 hrs by Western blot analysis; type: cell-based
How it was run: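 Cells were exposed to compound in dose-response for 4 h, then lysed for western blotting of histone H3 pS10. The cellular EC50 was derived from the dose-response curves. Three replicate experiments were run.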

[16] = biological target: Calcium/calmodulin-dependent protein kinase type IV (Homo sapiens) (UniProt Q16566); experiment: Binding affinity to wild-type human partial length CAMK4 (A22 to A322 residues) expressed in Escherichia coli BL21 at 1 uM by Kinomescan method relative to control
[17] = biological target: Serine/threonine-protein kinase PAK 5 (Homo sapiens) (UniProt Q9P286); experiment: Binding affinity to wild-type human partial length PAK7 (Y400 to H719 residues) expressed in Escherichia coli BL21 at 1 uM by Kinomescan method relative to control
[18] = biological target: Leucine-rich repeat serine/threonine-protein kinase 2 (Homo sapiens, UniProt Q5S007); experiment: Inhibition of recombinant GST-tagged human LRRK2 (970 to 2527 residues) catalytic domain expressed in baculovirus expression system by ADAPTA assay
[19] = biological target: Tyrosine-protein kinase ABL1 (Homo sapiens) (UniProt P00519); experiment: Binding affinity to wild-type human non-phosphorylated ABL1 (S229 to K512 residues) expressed in HEK293 cells at 1 uM by Kinomescan method relative to control; type: cell-based
[20] = test system: Phosphatidylinositol 4,5-bisphosphate 3-kinase catalytic subunit alpha isoform (Homo sapiens), P42336 [E542K]; experiment: Binding affinity to human partial length PIK3CA E542K mutant (R108 to N1068 residues) expressed in HEK293 cells at 1 uM by Kinomescan method relative to control; type: cell-based
[21] = test system: Phosphatidylinositol 4,5-bisphosphate 3-kinase catalytic subunit alpha isoform (Homo sapiens), P42336 [E545K]; experiment: Binding affinity to human partial length PIK3CA E545K mutant (R108 to N1068 residues) expressed in HEK293 cells at 1 uM by Kinomescan method relative to control; type: cell-based
[22] = biological target: Serine/threonine-protein kinase PAK 4 (Homo sapiens) (UniProt O96013); experiment: Binding affinity to wild-type human partial length PAK4 (Q144 to R438 residues) expressed in Escherichia coli BL21 at 1 uM by Kinomescan method relative to control
[23] = test system: Epidermal growth factor receptor (Homo sapiens), P00533 [UNDEFINED MUTATION]; experiment: Binding affinity to human partial length EGFR L747-S752del/P753S mutant expressed in Escherichia coli BL21 at 1 uM by Kinomescan method relative to control

Serine/threonine-protein kinase PAK 5 (Homo sapiens), sequence (Q9P286 whole entry, looked up, the tested form may be a part): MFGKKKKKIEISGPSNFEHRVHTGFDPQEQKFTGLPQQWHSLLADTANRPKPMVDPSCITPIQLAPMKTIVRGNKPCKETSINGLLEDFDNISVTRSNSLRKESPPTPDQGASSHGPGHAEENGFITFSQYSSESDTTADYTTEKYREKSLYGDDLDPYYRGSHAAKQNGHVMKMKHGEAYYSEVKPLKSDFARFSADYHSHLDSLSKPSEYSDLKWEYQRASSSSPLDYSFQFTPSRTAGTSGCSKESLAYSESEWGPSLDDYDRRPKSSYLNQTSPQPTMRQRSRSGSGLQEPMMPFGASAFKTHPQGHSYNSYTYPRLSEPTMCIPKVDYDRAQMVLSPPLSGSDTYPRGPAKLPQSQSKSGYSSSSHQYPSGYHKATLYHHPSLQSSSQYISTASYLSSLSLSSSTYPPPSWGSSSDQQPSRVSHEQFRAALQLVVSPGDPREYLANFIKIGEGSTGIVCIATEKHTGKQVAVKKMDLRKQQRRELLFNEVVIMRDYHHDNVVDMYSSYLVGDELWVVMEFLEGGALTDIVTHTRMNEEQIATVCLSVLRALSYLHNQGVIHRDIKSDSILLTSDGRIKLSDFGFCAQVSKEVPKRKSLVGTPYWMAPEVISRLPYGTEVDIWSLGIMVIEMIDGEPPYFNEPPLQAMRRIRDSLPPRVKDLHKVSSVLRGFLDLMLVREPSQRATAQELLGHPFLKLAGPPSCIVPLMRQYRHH
Phosphatidylinositol 4,5-bisphosphate 3-kinase catalytic subunit alpha isoform (Homo sapiens), P42336 [E545K], sequence (P42336 whole entry E545K, the tested form may be a part, canonical isoform): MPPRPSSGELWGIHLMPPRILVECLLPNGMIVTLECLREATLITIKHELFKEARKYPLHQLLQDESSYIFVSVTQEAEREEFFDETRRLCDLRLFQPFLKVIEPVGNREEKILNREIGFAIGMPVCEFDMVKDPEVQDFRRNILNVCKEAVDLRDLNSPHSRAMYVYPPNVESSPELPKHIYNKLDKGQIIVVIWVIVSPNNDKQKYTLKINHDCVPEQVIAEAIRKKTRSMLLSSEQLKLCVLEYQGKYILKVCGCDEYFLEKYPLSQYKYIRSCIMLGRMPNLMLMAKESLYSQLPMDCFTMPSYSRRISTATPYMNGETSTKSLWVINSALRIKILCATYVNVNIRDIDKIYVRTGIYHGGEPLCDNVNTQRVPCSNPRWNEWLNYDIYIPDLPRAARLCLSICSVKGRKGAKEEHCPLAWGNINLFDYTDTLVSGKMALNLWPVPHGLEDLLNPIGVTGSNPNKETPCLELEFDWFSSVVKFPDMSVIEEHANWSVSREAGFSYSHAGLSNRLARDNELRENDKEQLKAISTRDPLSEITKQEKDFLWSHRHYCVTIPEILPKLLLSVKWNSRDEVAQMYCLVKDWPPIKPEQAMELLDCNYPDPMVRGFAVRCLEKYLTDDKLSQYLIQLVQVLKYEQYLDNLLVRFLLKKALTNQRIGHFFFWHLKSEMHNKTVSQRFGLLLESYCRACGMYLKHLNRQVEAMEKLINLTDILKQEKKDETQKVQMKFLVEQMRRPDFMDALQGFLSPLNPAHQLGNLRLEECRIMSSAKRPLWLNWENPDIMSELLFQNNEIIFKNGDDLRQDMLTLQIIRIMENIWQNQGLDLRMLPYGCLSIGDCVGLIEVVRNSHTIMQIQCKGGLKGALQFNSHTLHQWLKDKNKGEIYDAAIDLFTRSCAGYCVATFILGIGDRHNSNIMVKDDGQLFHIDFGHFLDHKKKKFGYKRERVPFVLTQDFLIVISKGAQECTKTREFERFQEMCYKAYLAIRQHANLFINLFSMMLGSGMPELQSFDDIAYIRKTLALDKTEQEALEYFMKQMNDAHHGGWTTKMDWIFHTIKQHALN
Serine/threonine-protein kinase PAK 4 (Homo sapiens), sequence (O96013 whole entry, looked up, the tested form may be a part): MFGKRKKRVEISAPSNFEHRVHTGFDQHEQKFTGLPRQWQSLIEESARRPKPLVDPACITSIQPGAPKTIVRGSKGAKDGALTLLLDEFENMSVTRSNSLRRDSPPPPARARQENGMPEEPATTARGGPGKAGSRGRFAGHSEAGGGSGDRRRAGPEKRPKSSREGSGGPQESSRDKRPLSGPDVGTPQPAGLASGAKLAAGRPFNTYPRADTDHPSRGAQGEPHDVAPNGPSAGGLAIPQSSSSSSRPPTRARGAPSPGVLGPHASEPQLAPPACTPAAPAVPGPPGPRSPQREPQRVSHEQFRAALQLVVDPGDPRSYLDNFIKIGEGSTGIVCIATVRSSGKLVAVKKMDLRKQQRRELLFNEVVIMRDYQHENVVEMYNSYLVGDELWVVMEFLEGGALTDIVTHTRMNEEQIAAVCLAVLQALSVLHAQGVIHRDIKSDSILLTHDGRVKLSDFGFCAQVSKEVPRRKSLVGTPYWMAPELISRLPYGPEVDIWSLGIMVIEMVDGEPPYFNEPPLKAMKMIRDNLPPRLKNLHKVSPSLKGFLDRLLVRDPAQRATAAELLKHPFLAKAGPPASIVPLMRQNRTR
Calcium/calmodulin-dependent protein kinase type IV (Homo sapiens), sequence (Q16566 whole entry, the tested form may be a part): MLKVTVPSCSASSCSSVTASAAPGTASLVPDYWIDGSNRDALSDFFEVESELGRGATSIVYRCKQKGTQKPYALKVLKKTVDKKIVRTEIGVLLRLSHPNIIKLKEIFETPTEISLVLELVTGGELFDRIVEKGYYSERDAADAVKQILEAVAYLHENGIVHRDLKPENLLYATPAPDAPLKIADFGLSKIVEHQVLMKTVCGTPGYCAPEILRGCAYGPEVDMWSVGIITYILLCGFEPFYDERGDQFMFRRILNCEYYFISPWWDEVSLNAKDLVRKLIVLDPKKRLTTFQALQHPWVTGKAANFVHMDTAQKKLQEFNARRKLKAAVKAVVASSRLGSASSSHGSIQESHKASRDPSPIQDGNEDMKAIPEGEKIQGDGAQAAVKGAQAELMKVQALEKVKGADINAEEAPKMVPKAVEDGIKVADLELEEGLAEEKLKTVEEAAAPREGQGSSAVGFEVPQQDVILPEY
Serine/threonine-protein kinase VRK2 (Homo sapiens), sequence (Q86Y07 whole entry, the tested form may be a part): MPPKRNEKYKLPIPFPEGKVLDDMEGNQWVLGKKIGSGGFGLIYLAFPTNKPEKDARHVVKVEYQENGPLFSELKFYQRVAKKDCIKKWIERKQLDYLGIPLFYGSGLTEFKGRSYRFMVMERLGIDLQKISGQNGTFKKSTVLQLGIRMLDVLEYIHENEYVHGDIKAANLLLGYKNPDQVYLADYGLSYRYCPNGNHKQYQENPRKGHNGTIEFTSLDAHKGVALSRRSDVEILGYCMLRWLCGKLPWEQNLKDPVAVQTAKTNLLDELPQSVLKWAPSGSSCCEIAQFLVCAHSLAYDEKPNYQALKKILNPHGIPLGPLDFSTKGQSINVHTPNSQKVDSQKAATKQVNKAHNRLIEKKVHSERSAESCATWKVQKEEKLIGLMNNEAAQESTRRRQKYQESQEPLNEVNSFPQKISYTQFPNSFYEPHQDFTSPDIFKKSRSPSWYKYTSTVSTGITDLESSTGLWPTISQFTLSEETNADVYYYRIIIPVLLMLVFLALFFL
MAP kinase-activated protein kinase 5 (Homo sapiens), sequence (Q8IW41 whole entry, the tested form may be a part): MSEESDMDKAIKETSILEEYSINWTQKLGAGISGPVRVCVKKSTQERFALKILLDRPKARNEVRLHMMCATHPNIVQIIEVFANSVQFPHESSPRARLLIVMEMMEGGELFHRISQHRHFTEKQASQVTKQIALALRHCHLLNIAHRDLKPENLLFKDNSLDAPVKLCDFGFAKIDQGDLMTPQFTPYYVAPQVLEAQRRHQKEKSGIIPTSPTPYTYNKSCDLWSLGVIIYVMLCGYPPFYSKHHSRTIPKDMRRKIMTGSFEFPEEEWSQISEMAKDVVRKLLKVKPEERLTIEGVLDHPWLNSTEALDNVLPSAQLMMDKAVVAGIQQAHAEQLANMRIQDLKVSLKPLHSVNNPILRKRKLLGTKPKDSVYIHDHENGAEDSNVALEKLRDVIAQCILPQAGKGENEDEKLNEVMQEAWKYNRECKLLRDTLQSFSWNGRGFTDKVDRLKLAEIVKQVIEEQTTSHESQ
Glycogen synthase kinase-3 beta (Homo sapiens), sequence (P49841 whole entry, looked up, the tested form may be a part): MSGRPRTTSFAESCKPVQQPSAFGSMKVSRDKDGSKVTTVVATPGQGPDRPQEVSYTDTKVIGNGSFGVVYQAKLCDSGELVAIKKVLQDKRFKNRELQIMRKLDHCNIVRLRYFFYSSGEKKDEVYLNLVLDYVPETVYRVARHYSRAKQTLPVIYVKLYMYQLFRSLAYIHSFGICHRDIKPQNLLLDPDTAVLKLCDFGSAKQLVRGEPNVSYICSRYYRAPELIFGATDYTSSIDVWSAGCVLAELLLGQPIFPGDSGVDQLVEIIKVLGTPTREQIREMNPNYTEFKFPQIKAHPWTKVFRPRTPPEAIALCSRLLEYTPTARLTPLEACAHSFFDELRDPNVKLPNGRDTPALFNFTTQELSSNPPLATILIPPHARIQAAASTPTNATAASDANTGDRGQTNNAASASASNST
Mitogen-activated protein kinase 10 (Homo sapiens), sequence (P53779 whole entry, the tested form may be a part): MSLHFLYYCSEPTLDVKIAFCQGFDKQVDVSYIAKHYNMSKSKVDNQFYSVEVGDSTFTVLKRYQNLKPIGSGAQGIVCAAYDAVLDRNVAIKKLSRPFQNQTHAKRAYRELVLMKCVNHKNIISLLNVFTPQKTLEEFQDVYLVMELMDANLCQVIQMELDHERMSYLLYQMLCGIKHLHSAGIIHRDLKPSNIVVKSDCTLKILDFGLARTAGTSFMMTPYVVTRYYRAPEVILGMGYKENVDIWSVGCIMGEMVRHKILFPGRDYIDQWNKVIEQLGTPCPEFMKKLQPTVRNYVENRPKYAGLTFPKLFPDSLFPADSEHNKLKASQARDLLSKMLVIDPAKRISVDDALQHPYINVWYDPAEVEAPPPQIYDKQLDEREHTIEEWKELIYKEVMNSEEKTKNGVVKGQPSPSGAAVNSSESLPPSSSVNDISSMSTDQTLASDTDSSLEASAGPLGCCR

| SMILES | Activity [1] [%] | Activity [2] [%] | Activity [3] [%] | Activity [4] [%] | Activity [5] [%] | Activity [6] [%] | Activity [7] [%] | Activity [8] [%] | Activity [9] [%] | Activity [10] [%] | Activity [11] [%] | Activity [12] [%] | Activity [13] [%] | Activity [14] [%] | Activity [15] [%] | EC50 (Aurora kinase B) [nM] | Activity [16] [%] | Activity [17] [%] | IC50 [18] [nM] | Activity [19] [%] | further results |
| --- | --- | --- | --- | --- | --- | --- | --- | --- | --- | --- | --- | --- | --- | --- | --- | --- | --- | --- | --- | --- | --- |
| C=CC(=O)Nc1ccc(C(=O)Nc2ccc(Nc3ncc4c(n3)N(C)c3ccc(C)cc3C(=O)N4C)cc2)cc1 | 92 | 83 | 83 | 99 | 84 | 99 | 100 | 100 | 97 | 88 | 100 | 100 | 100 | 83 | 100 | 7.1 | 89 | 100 | 754 | 77 | Activity [20]: 62%; Activity [21]: 72%; Activity [22]: 97%; Activity [23]: 99% |
| CCC(=O)Nc1ccc(C(=O)Nc2ccc(Nc3ncc4c(n3)N(C)c3ccc(C)cc3C(=O)N4C)cc2)cc1 | 82 | 76 | 100 | 55 | 85 | 90 | 99 | 81 | 95 | 89 | 61 | 70 | 92 | 77 | 72 | 11 | 87 | 97 | 714 | 67 | Activity [20]: 76%; Activity [21]: 76%; Activity [22]: 98%; Activity [23]: 87% |
